# Results pooled from the literature.
# Compare with care: the assays were run in different laboratories.
# Target: Serine/threonine-protein kinase 16 (STK16, Homo sapiens, UniProt O75716)
SMILES,test,setting,measurement,value
FC(F)(F)Oc1cccc(-c2cnc3ccc(-c4ccncc4)nn23)c1,"enzyme activity, inhibitor, radiometric",5 µM,activity vs control,118%
O=C1Nc2ccc(Cl)cc2C1=Cc1cc(Cl)c(O)c(Cl)c1,cell-free assay,0.5 µM,remaining signal,90.2%
O=C(NCc1ncc(C(F)(F)F)cc1Cl)c1ccc2c(c1)C1(CCS(=O)(=O)CC1)[C@@H](C1CC1)N2S(=O)(=O)c1ccc(F)cc1,"cell-free assay, competition with immobilised ligand",1 µM,remaining binding,99%
C[C@@H]1CCN(C(=O)CC#N)C[C@@H]1N(C)c1ncnc2[nH]ccc12,"cell-free assay, inhibitor",0.5 µM,remaining signal,94.7%
c1ccc(N2CCN(Cc3nc4ccccc4[nH]3)CC2)nc1,"binding, competition with immobilised ligand",1 µM,remaining binding,87%
Cn1cnc(Br)c1C1=CN(c2ncnc3[nH]cnc23)CCS1,"enzyme activity, inhibitor, radiometric",2 µM,inhibition,67.8%
COc1cc(-c2cc(-c3ccc(N4CCNCC4)cc3)cnc2C)cc(OC)c1OC,"enzyme activity, inhibitor",1 µM,inhibition,8%
CN1CC(Oc2cnc(C#N)cc2-c2ccn3nc(NC(=O)C4CC4)cc3c2)C1,"enzyme activity, inhibitor",1 µM,inhibition,10%
O=C(Nc1cnn(-c2csc(C(=O)NC3COC3)c2)c1)Nc1c(F)cccc1Cl,"enzyme activity, inhibitor",5 µM,remaining activity,107%
CC(C)(O)[C@H]1CC[C@H](Nc2ccc3ncc(-c4cccc(C(F)(F)F)c4)n3n2)CC1,"enzyme activity, inhibitor",1 µM,remaining activity,78.7%
COc1cc(Nc2cnc(C#N)c(O[C@H](C)CN(C)C)n2)ncc1-c1cnn(C)c1,"enzyme activity, inhibitor, radiometric",10 µM,remaining activity,91%
CCS(=O)(=O)c1cc2cc(C[C@@](O)(CC(C)(C)c3ccc(F)cc3C(N)=O)C(F)(F)F)[nH]c2cn1,"cell-free assay, competition with immobilised ligand",1 µM,remaining binding,91%
C#Cc1cccc(Nc2ncnc3cc(OCCOC)c(OCCOC)cc23)c1,cell-free assay,0.5 µM,remaining signal,98%
CC(=O)Nc1c(C(C)=O)c(=O)n(C)c2nc(-c3ccc(Cl)cc3Cl)c(-c3ccc(Cl)cc3)cc12,"cell-free assay, competition with immobilised ligand",1 µM,remaining binding,100%
Cn1cncc1C1=CN(c2ncnc3[nH]cnc23)CCS1,"enzyme activity, inhibitor, radiometric",2 µM,inhibition,49.5%
O=C(O)c1cc(-c2ccc(C3CCNCC3)cc2)c2ccc(-c3ccc(C(F)(F)F)cc3)cc2c1,"cell-free assay, competition with immobilised ligand",1 µM,remaining binding,100%
N#CCCc1ccc2c(c1)-c1[nH]c3ccc([N+](=O)[O-])cc3c1CC(=O)N2,cell-free assay,0.5 µM,remaining signal,87%
Cn1cc(Cl)c2c(Oc3c(F)cc(Nc4cc(Cl)nc(N)n4)cc3F)ccnc21,"cell-free assay, competition with immobilised ligand",0.1 µM,remaining binding,100%
COc1cc(Cl)c(C(=O)N[C@@H](CN[C@H]2CC[C@@H](N)CC2)Cc2ccc(C#N)cc2)cc1-c1ccc(CN[C@H](C)c2ccc(C)cc2)o1,"enzyme activity, inhibitor",1 µM,remaining activity,95%
